Our source for the activation values is PubChem BioAssay AID624467 (The Scripps Research Institute Molecular Screening Center, 2012).

Each structure is given as a SMILES string. Hit rate of the full screen: of about 360,000 compounds, about 3,600 (1%) were called active. Shown is part of a subset that was picked to be rich in actives. Values without a mark were called inactive.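 Rule for the calls: active = activation above the mean activation of all test compounds in the run plus 3 SD (cut at about 38% in these data); inactive = the rest.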

This assay deals with Trace amine-associated receptor 1 (Homo sapiens) (UniProt Q96RJ0). The assay can be described thus: activators of TAAR1 calcium mobilization – Fluo-8 calcium fluorescence, CHO RD-HGA16 cells, primary screen (AID 624467). The conditions noted are these: CHO RD-HGA16 TAAR1, Fluo-8 calcium fluorescence; at 3 µM; stronger effect = higher value. Put shortly: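 Test system: RD-HGA16 (CHO) cells co-expressing Gα16 and hTAAR1 | Doses: Single dose, 3 µM | Schedule: 17-24 h seeding, 75 min 37 °C dye, 30 min RT | Evaluation: % activation from peak over basal fluorescence ratio, DMSO-to-PEA scaled | Technique: Kinetic Fluo-8 calcium fluorescence | Benchmarks: Low control DMSO, high control PEA (EC100)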
Trace amine-associated receptor 1 (Homo sapiens), sequence (Q96RJ0 whole entry, looked up): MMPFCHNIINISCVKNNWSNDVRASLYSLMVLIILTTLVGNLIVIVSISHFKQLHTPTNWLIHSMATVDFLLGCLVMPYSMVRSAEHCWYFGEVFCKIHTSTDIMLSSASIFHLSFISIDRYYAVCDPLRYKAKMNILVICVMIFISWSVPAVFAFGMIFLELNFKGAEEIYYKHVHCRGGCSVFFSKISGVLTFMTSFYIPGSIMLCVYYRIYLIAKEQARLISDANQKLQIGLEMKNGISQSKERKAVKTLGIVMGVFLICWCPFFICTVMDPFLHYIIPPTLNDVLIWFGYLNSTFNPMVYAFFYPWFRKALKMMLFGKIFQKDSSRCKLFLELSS
On the technique in general: Calcium flux is commonly read through the fluorescence of an indicator in the cells.
Regarding `Cc1cccc(N2C(=O)NC(=O)/C(=C\c3cnn(-c4ccccc4)c3)C2=O)c1`, the activation was 44.9% (active).

For the molecule `Cc1cc(N2CCNC[C@@H]2C)ccc1N1CC[C@H](O)C1`, the activation was 0.68%. The same measure for `COc1ccc(-c2nn(CCC#N)cc2C(=O)O)cc1`: 0.78%. The same measure for `c1ccc(C(CN2CCCCC2)c2ccccc2)cc1`: 5.89%. The same measure for `CNC(=S)N/N=C1\C2CN3CCN(C2)CC1(c1ccccc1)C3`: 2.42%; for `CC(Cc1ccccc1)NC=O` (stereo not given): 68.4% (active); for `O=S(=O)(c1ccccc1)N1CCC2CCNC2C1` (stereo not given): 2.18%.

With `c1ccc2sc(N3CCNCC3)nc2c1`, the activation was 10.3%.

As for `O=C(CN1CCCC1=O)NCCc1ccccc1`, the activation is 38.6% (active). The same measure for `CS(=O)(=O)N1CCC2CCNC2C1` (stereo not given): 2.13%; for `CC(Cc1ccccc1)NCCC(c1ccccc1)c1ccccc1` (stereo not given): 44.2% (active). The same measure for `COc1ccc(CNCCc2ccc3c(c2)OCO3)c(OC)c1OC`: 2.45%; for `Cc1ccc(CN2CCCC(C(=O)c3ccc4c(c3)OCO4)C2)cc1C` (stereo not given): 5.3%. The same measure for `COc1ccc(-n2nnnc2C(c2cccc3ccccc23)N2CCC(n3c(=O)[nH]c4ccccc43)CC2)cc1` (stereo not given): 3.04%.

Turning to `O=C(N/N=C/c1c(O)n(C2CC2)c(=S)[nH]c1=O)c1ccccc1Cl`, the activation is -1.25%.

On to `COc1ccc2c(c1)[C@@]13CCCCC1[C@@H](C2)NCC3` (stereo not given in full), for which the activation is 4.44%. For the molecule `c1ccc(CCNC2CCCCCC2)cc1`, the activation was 87.1% (active).

As for `c1cc2c(cc1CCNC1CCCCCC1)OCO2`, the activation was 4.36%. With `COc1ccc(NC(=O)N2CCC3(CC2)OCCO3)c(OC)c1` the figure was 4.78%; with `CC(C)CN1Cc2cc(N3CCCCC3)ccc2-n2nncc2C1`, -1.61%; with `Brc1ccc2c(c1)CNCc1cnnn1-2`, 2.44%. With `O=c1c2ccccc2nc(/C=C/c2ccco2)n1-c1ccccc1O` the figure was 0.46%. `CCOc1cccc(=NC2CCCCC2)c2c(C)[nH]c(C)c12`: the activation was 2.88%. The same measure for `CCC(C)NC1(c2ccccc2)CCCCC1` (stereo not given): 3.45%; for `CCCCC(=O)N/N=C/c1c(O)n(CC)c(=S)n(CC)c1=O`: 115% (active); for `O=c1[nH]c2ccccc2n1C1CCN(C(c2ccnc3ccccc23)c2nnnn2Cc2ccccc2)CC1` (stereo not given): 40.5% (active). The same measure for `CCN(CC)C(=O)[C@@H]1C=C2c3cccc4[nH]c(Br)c(c34)C[C@H]2N(C)C1`: 0.25%. With `CC(=O)c1c(O)n(C2CCCCCC2)c(=O)[nH]c1=O`, the activation was 2.62%.

Regarding `CCC(=O)OC(Cc1ccccc1)(c1ccccc1)C(C)CN(C)C` (stereo not given), the activation is 1.23%. In the case of `Cn1c(O)c(C=NCCCC(=O)O)c(=O)n(C)c1=O`, the activation was 1.16%. As for `CCCCCCN=C(CC)c1c(O)n(CCCC)c(=O)[nH]c1=O`, the activation is 18.9%. Regarding `Cc1ccc2c(c1)=C/C(=C\c1c(O)[nH]c(=O)[nH]c1=O)C(=O)N=2`, the activation is 0.28%. As to `Clc1ccc2nc3c(c(-c4ccccc4)c2c1)CNCC3`, the activation is 55% (active). In the case of `O=c1[nH]c(=O)n(CCc2ccccc2)c(O)c1/C=N/N1CCOCC1`, the activation is 7.45%. The same measure for `O=c1[nH]c2ccccc2n1C1CCN(C(c2ccccc2)c2nnnn2Cc2ccccc2)CC1` (stereo not given): 10.1%; for `COc1cccc(OC)c1C(=O)NC(=S)N1C[C@H]2C[C@H](C1)c1cccc(=O)n1C2`: 4.06%.

With `CC(=NCc1ccc2c(c1)OCO2)c1c(O)[nH]c(=O)[nH]c1=O`, the activation was 4.1%. `CC(CC(C#N)(c1ccccc1)c1ccccc1)N1CCCCC1` (stereo not given): the activation was 1.72%. The same measure for `C[C@]12CCC3C(CC[C@H]4[C@H](O)[C@H](O)CC[C@]34C)C1CCC2=O` (stereo not given in full): 4.54%; for `CCOP(=O)(OCC)C(NC(=O)NC)C(N)=O` (stereo not given): 1.74%. The same measure for `CCCCC(=O)N/N=C/c1c(O)n(CCC2=CCCCC2)c(=O)[nH]c1=O`: 3.56%.

Consider `O=C1NC(=O)N(Cc2ccco2)C(=O)/C1=C\c1ccc(-c2ccc(F)cc2)o1`, for which the activation is 51.8% (active).

As to `O=C1CC(=O)N(Cc2ccccc2)C(=O)N1CCCCCCN1C(=O)CC(=O)N(Cc2ccccc2)C1=O`, the activation is 1.5%. With `Clc1ccc([C@@H]2CC3CCC2N3)cn1` (stereo not given in full) the figure was 0.89%. `COC(=O)COc1cc(C)cc2oc(=O)c3c(c12)CCCC3`: the activation was 15.7%. Consider `CCN1CC2C3CCC(C)(O3)C2C1` (stereo not given), for which the activation was 1.68%. For `COc1cc(C(=O)N2Cc3ccc(Br)cc3-n3nncc3C2)cc(OC)c1OC`, the activation was 1.8%. `CCC(=NCCc1ccccc1)c1c(O)n(C2CCCCC2)c(=O)[nH]c1=O`: the activation is 82.8% (active). For the molecule `CC(=NC1CCN(Cc2ccccc2)CC1)c1c(O)n(C)c(=O)n(C)c1=O`, the activation is -0.62%. As for `COc1ccc(CNCCc2c[nH]c3ccccc23)cc1OC`, the activation is 1.21%. The same measure for `COc1ccc(Br)cc1CNCCc1cccc(Cl)c1`: 49.1% (active); for `NCC(O)c1ccc(O)cc1` (stereo not given): 80.5% (active).

Consider `OC(CNC1CCCCC1)c1ccccc1` (stereo not given), for which the activation is 0.51%.

For `CCOC(=O)C1SC2(C(F)(F)C(F)F)CC1(O)c1c(c(OC)c3occc3c1OC)O2` (stereo not given), the activation was 2.66%. As for `CC(=O)Nc1ccc(C(=O)C(Cc2ccccc2)N(C)C)cc1` (stereo not given), the activation is 5.99%. For `CC12CN3CC(C)(CN(C1)C3c1cccs1)C2` (stereo not given), the activation is 8.25%. The same measure for `COc1cc(OC)cc(C(=O)NCCN2CCC3(CC2)C(=O)NCN3c2ccccc2)c1`: 0.43%. Take `C[N+]12CN3CN(CN(C3)C1)C2`: the activation is 4.95%. The same measure for `S=C(NCCc1ccccc1)N1Cc2cc(N3CCOCC3)ccc2-n2nncc2C1`: 25.3%. With `CCN(CC)C(=O)c1ccc(NC(=O)c2cc(-n3cnnc3)ccc2Cl)cc1` the figure was 8.2%.
